# Measured values published in ChEMBL document CHEMBL4396943, “The tetrahydroxanthone-dimer phomoxanthone A is a strong inducer of apoptosis in cisplatin-resistant solid cancer cells” (Bioorg Med Chem, 2019).
# The source made the active and inactive calls. The rule behind the calls is not given here.
# Assays:
# A2780 [1] = experiment: Induction of apoptosis in human A2780 cells assessed as nuclear condensation by measuring reduced size and increased intensity of nuclei at 10 uM incubated for 24 hrs by hoechst 33342 staining based fluorescence microscopy; format: functional, cell-based
# A2780cisR [2] = experiment: Cell cycle arrest in human A2780cisR cells assessed as accumulation at G1 phase at 1 uM incubated for 24 hrs by propidium iodide staining based flow cytometry (reference value: 68.7%); format: functional
# How it was run: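 After 24 h exposure, cells washed in ice-cold PBS. About 2 million cells fixed in cold 70% ethanol at −20 °C for at least 24 h. Stained with 0.1% Triton X-100, 200 µg/ml RNase A and 20 µg/ml propidium iodide in PBS, 15 min at 37 °C in the dark. DNA content read by flow cytometry with doublet discrimination. Medium as untreated control, paclitaxel as G2/M control. Three independent experiments.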
# KYSE-510 = experiment: Antiproliferative activity against human KYSE-510 cells assessed as reduction in cell viability incubated for 72 hrs by MTT assay; format: functional, cell-based; conditions: KYSE-510, 72 h
# How it was run: (§1)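 Cells seeded overnight in 96-well plates, then exposed to increasing concentrations (compound dissolved in DMSO, diluted in medium) for the stated time. MTT (5 mg/ml in PBS) added for 15 min, formazan dissolved in DMSO, absorbance read at 544 nm minus 690 nm background. IC50 = concentration giving 50% signal decrease. At least three independent experiments in triplicate.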
# J82 [3] = experiment: Induction of apoptosis in human J82 cells assessed as mitochondrial membrane potential at 1 uM incubated for 2 hrs by hoechst 33342 staining based fluorescence microscopy; format: functional, cell-based
# How it was run: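 J82 cells treated 2 h with PXA, then labelled 20 min with TMRE plus Hoechst 33342. ΔΨm read by high-content fluorescence imaging. Untreated medium and 20 µM CCCP served as controls.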
# A2780 [4] = experiment: Induction of apoptosis in human A2780 cells assessed as accumulation in subG1 phase incubated for 24 hrs by propidium iodide staining based flow cytometry; format: functional, cell-based
# How it was run: (§2)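 Cells plated in 24-well plates (about 100,000/well) for one day, then treated 24 h. Where used, caspase inhibitor Q-VD-OPh (20 µM) was added 1 h before. Cells lysed in hypotonic buffer (0.1% sodium citrate, 0.1% Triton X-100, 100 µg/ml propidium iodide) overnight at 4 °C in the dark. Sub-G1 fraction read by flow cytometry. Medium control, cisplatin positive control.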
# J82 [5] = experiment: Induction of apoptosis in human J82 cells assessed as accumulation in subG1 phase at 5 uM incubated for 24 hrs by propidium iodide staining based flow cytometry relative to control; format: functional
# How it was run: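 About 100,000 cells/well plated; after one day, treated 24 h. Cells lysed in hypotonic buffer (0.1% sodium citrate, 0.1% Triton X-100, 100 µg/ml propidium iodide) and kept overnight at 4 °C in the dark. Sub-G1 fraction measured by flow cytometry. Medium as control, cisplatin as positive control.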
# A2780 [6] = experiment: Induction of apoptosis in human A2780 cells assessed as decrease in cIAP expression at 5 uM incubated for 24 hrs by proteome profiler analysis; format: functional, cell-based
# How it was run: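 A2780 cells treated 24 h with 5 µM, then apoptosis-related proteins read on an antibody array (Proteome Profiler human apoptosis array) per kit instructions.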
# A2780 [7] = experiment: Antiproliferative activity against human A2780 cells assessed as reduction in cell viability incubated for 24 hrs by MTT assay; format: functional, cell-based; conditions: A2780, 24 h; how it was run: as §1
# J82 [8] = experiment: Induction of apoptosis in human J82 cells assessed as depolarization of mitochondrial membrane potential incubated for 1 hr by TMRE staining based flow cytometry; format: functional, cell-based
# How it was run: (§3)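 Cells seeded overnight; complete medium swapped for FBS-free medium just before treatment to avoid TMRE ester cleavage. Exposure to PXA for 1 h, 2 h or 24 h. TMRE staining 20 min, cells collected by trypsinisation, ΔΨm read by flow cytometry. Medium served as negative control, 20 µM CCCP as positive control. Mean ± SEM reported.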
# A2780 [9] = experiment: Induction of apoptosis in human A2780 cells assessed as increase in intracellular calcium level at 1 and 30 uM incubated for 30 mins by fluorimetry; format: functional, cell-based
# How it was run: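 Cells seeded in 96-well plates overnight, washed twice with Krebs-HEPES buffer, loaded 1 h at 37 °C in the dark with Oregon Green BAPTA-1 AM (final 3 µM) and Pluronic F-127. Buffer replaced, PXA added, fluorescence at 544 nm recorded for 30 min, with or without 1 mM extracellular Ca2+. Three experiments, mean ± SEM.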
# [10] = Potency index, ratio of cisplatin IC50 to compound IC50 for antiproliferative activity in human Cal27CisR cells assessed as reduction in cell viability incubated for 72 hrs by MTT assay; format: functional
# How it was run: (§4)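 Cells seeded in 96-well plates overnight, exposed 72 h to increasing concentrations. MTT (5 mg/ml) added for 15 min, formazan dissolved in DMSO, absorbance read at 544 nm with 690 nm background subtracted. IC50 is the concentration reducing signal by 50%. Three independent experiments in triplicate. CisR sublines made by weekly intermittent cisplatin exposure for 24–30 weeks.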
# A2780cisR [11] = experiment: Induction of apoptosis in human A2780cisR cells assessed as depolarization of mitochondrial membrane potential at 1 uM by TMRE staining based flow cytometry; format: functional, cell-based; conditions: TDE = time-dependent effect; how it was run: as §3
# CAL-27 = experiment: Potency index, ratio of cisplatin IC50 to compound IC50 for antiproliferative activity in human CAL27 cells assessed as reduction in cell viability incubated for 72 hrs by MTT assay; format: functional; how it was run: as §4
# A2780cisR [12] = experiment: Induction of apoptosis in human A2780cisR cells assessed as depolarization of mitochondrial membrane potential after 24 hrs by TMRE staining based flow cytometry; format: functional, cell-based; how it was run: as §3
# A2780 [13] = experiment: Induction of apoptosis in human A2780 cells assessed as depolarization of mitochondrial membrane potential at 1 uM incubated for 1 hr by TMRE staining based flow cytometry; format: functional
# How it was run: (§5)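 Cells seeded overnight; medium switched to FBS-free just before treatment to avoid TMRE ester cleavage. Exposure 1 h, 2 h or 24 h, then TMRE staining for 20 min. Cells trypsinized, centrifuged at 4 °C and read by flow cytometry. Medium as negative control, 20 µM CCCP as positive control. […]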
# A2780 [14] = experiment: Potency index, ratio of cisplatin IC50 to compound IC50 for antiproliferative activity in human A2780 cells assessed as reduction in cell viability incubated for 72 hrs by MTT assay; format: functional; how it was run: as §4
# A2780cisR [15] = experiment: Antiproliferative activity against human A2780cisR cells assessed as reduction in cell viability incubated for 24 hrs by MTT assay; format: functional, cell-based; how it was run: as §1
# A2780 [16] = experiment: Induction of apoptosis in human A2780 cells assessed as decrease in mitochondrial membrane potential at 1 uM incubated for 24 hrs by TMRE staining based flow cytometry; format: functional, cell-based; how it was run: as §5
# A2780 [17] = experiment: Induction of apoptosis in human A2780 cells assessed as accumulation in subG1 phase at 1 uM incubated for 24 hrs by propidium iodide staining based flow cytometry (reference value: 10%); format: functional; how it was run: as §2
compound,measurement,setting,value
CC(=O)OC[C@]12Oc3c(-c4ccc(O)c5c4O[C@@]4(COC(C)=O)C(=C(O)C[C@@H](C)[C@H]4OC(C)=O)C5=O)ccc(O)c3C(=O)C1=C(O)C[C@@H](C)[C@H]2OC(C)=O [PHOMOXANTHONE A],Activity,A2780 [1],Active
same,Activity,A2780cisR [2],72.7%
same,IC50,KYSE-510,760 nM
same,Activity,J82 [3],inactive
same,Activity,A2780 [4],Dose-dependent effect
same,Activity,J82 [5],53%
same,Activity,A2780 [6],Active
same,IC50,A2780 [7]; read-out: IC50,1440 nM
same,IC50,A2780 [7]; read-out: pIC50 (converted),1450 nM
same,Activity,J82 [8],Dose-dependent effect
same,IC50,"J82 [8]; J82, 1 h",3750 nM
same,Activity,A2780 [9],Active
same,Ratio IC50,[10],2 - 10
same,Activity,A2780cisR [11],Tde
same,Ratio IC50,CAL-27,2 - 10
same,Activity,A2780cisR [12],Dose-dependent effect
same,Activity,A2780 [13],73%
same,Ratio IC50,A2780 [14],7
same,IC50,A2780cisR [15]; read-out: IC50,1880 nM
same,IC50,A2780cisR [15]; read-out: pIC50 (converted),1860 nM
same,Activity,A2780 [16],Active
same,Activity,A2780 [17],42%
